Laboratory results reported in ChEMBL document CHEMBL1159121, “Synthesis, in vitro structure-activity relationship, and in vivo studies of 2-arylthiazolidine-4-carboxylic acid amides as anticancer agents” (Bioorg Med Chem, 2010).

Key:
LOX IMVI = assay: Growth inhibition of human LOXIMVI cells; assay type: functional
SF-268 = assay: Growth inhibition of human SF268 cells; assay type: functional
CCRF-CEM = assay: Growth inhibition of human CCRF-CEM cells; assay type: functional
SF-295 = assay: Growth inhibition of human SF295 cells; assay type: functional
UACC-62 = assay: Growth inhibition of human UACC62 cells; assay type: functional
[1] = Antiproliferative activity against mouse B16-F1 cells after 48 hrs by SRB assay; assay type: functional, cell-based; conditions: B16-F1, 48 h
In short: (§1)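 Melanoma lines and control fibroblasts grown at 37 °C, 5% CO2, then exposed to a wide concentration range for 48 h in round-bottom 96-well plates. Fixed with 10% TCA, stained with SRB, protein read at 560 nm. IC50 (50% growth inhibition versus untreated) obtained by nonlinear regression.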

HL-60(TB) = assay: Growth inhibition of human HL-60(TB) cells; assay type: functional
786-0 = assay: Growth inhibition of human 786-0 cells; assay type: functional
SK-MEL-5 = assay: Growth inhibition of human SK-MEL-5 cells; assay type: functional
SNB-19 = assay: Growth inhibition of human SNB19 cells; assay type: functional
A498 = assay: Growth inhibition of human A498 cells; assay type: functional
MOLT-4 = assay: Growth inhibition of human MOLT4 cells; assay type: functional
SN12C = assay: Growth inhibition of human SN12C cells; assay type: functional
[2] = Cytotoxicity against human fibroblasts after 48 hrs by SRB assay; assay type: cell-based; conditions: Fibroblast; in short: as §1
NCI-H322M = assay: Growth inhibition of human NCI-H322M cells; assay type: functional
HT-29 = assay: Growth inhibition of human HT-29 cells; assay type: functional
BT-549 = assay: Growth inhibition of human BT549 cells; assay type: functional
MDA-MB-231 = assay: Growth inhibition of human MDA-MB-231 cells; assay type: functional
SF-539 = assay: Growth inhibition of human SF539 cells; assay type: functional
NCI-H460 = assay: Growth inhibition of human NCI-H460 cells; assay type: functional
U-251 = assay: Growth inhibition of human U251 cells; assay type: functional
OVCAR-3 = assay: Growth inhibition of human OVCAR-3 cells; assay type: functional
ACHN = assay: Growth inhibition of human ACHN cells; assay type: functional
SK-MEL-28 = assay: Growth inhibition of human SK-MEL-28 cells; assay type: functional
SK-OV-3 = assay: Growth inhibition of human SKOV3 cells; assay type: functional
PC-3 = assay: Growth inhibition of human PC3 cells; assay type: functional
M14 = assay: Growth inhibition of human M14 cells; assay type: functional
RXF 393 = assay: Growth inhibition of human RXF393 cells; assay type: functional
RH7777 = assay: Cytotoxicity against rat RH7777 cells after 96 hrs by SRB assay; assay type: cell-based; conditions: RH7777, 96 h
In short: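 Prostate lines in RPMI1640/10% FBS; RH7777 in DMEM/10% FBS. Cells TCA-fixed, stained with 0.4% SRB, absorbance read at 540 nm. IC50 from nonlinear regression of % survival against concentration.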

HOP-62 = assay: Growth inhibition of human HOP62 cells; assay type: functional
UACC-257 = assay: Growth inhibition of human UACC257 cells; assay type: functional
TK-10 = assay: Growth inhibition of human TK10 cells; assay type: functional
MDA-MB-435 = assay: Growth inhibition of human MDA-MB-435 cells; assay type: functional
SW-620 = assay: Growth inhibition of human SW620 cells; assay type: functional
EKVX = assay: Growth inhibition of human EKVX cells; assay type: functional
COLO 205 = assay: Growth inhibition of human COLO205 cells; assay type: functional
[3] = Antiproliferative activity against human WM164 cells after 48 hrs by SRB assay; assay type: functional, cell-based; conditions: WM164, 48 h; in short: as §1
[4] = Growth inhibition of human Hs 578T cells; assay type: functional
OVCAR-8 = assay: Growth inhibition of human OVCAR8 cells; assay type: functional
HCT-116 = assay: Growth inhibition of human HCT116 cells; assay type: functional
NCI/ADR-RES = assay: Growth inhibition of human NCI/ADR-RES cells; assay type: functional
[5] = read-out: LC50 (the source's name)

SMILES: CCCCCCCCCCCCCCCCCCNC(=O)[C@@H]1CSC(c2ccccc2)N1 (mixture of isomers)
- GI50 (LOX IMVI): 1.23 µM
- TGI (LOX IMVI): 2.59 µM
- CC50 (LOX IMVI; [5]): 5.48 µM
- GI50 (SF-268): 1.2 µM
- TGI (SF-268): 2.57 µM
- CC50 (SF-268; [5]): 5.53 µM
- GI50 (CCRF-CEM): 0.56 µM
- TGI (CCRF-CEM): 2.1 µM
- CC50 (CCRF-CEM; [5]): 6.5 µM
- GI50 (SF-295): 4.37 µM
- TGI (SF-295): 15.9 µM
- CC50 (SF-295; [5]): 74.7 µM
- GI50 (UACC-62): 2.14 µM
- TGI (UACC-62): 3.78 µM
- CC50 (UACC-62; [5]): 6.68 µM
- IC50 [1]: 15.5 µM
- GI50 (HL-60(TB)): 2.03 µM
- TGI (HL-60(TB)): 3.8 µM
- CC50 (HL-60(TB); [5]): 7.11 µM
- GI50 (786-0): 1.78 µM
- TGI (786-0): 3.17 µM
- CC50 (786-0; [5]): 5.63 µM
- GI50 (SK-MEL-5): 1.92 µM
- TGI (SK-MEL-5): 3.63 µM
- CC50 (SK-MEL-5; [5]): 6.87 µM
- GI50 (SNB-19): 2.03 µM
- TGI (SNB-19): 3.66 µM
- CC50 (SNB-19; [5]): 6.6 µM
- GI50 (A498): 2.73 µM
- TGI (A498): 5.3 µM
- CC50 (A498; [5]): 11.5 µM
- GI50 (MOLT-4): 0.86 µM
- TGI (MOLT-4): 2.43 µM
- CC50 (MOLT-4; [5]): 6.51 µM
- GI50 (SN12C): 1.94 µM
- TGI (SN12C): 3.35 µM
- CC50 (SN12C; [5]): 5.79 µM
- IC50 [2]: 29.8 µM
- GI50 (NCI-H322M): 2.28 µM
- TGI (NCI-H322M): 5.15 µM
- CC50 (NCI-H322M; [5]): 15.4 µM
- GI50 (HT-29): 1.75 µM
- TGI (HT-29): 3.41 µM
- CC50 (HT-29; [5]): 6.67 µM
- GI50 (BT-549): 0.84 µM
- TGI (BT-549): 2.06 µM
- CC50 (BT-549; [5]): 4.54 µM
- GI50 (MDA-MB-231): 1.61 µM
- TGI (MDA-MB-231): 3.12 µM
- CC50 (MDA-MB-231; [5]): 6.05 µM
- GI50 (SF-539): 1.72 µM
- TGI (SF-539): 3.09 µM
- CC50 (SF-539; [5]): 5.56 µM
- GI50 (NCI-H460): 1.41 µM
- TGI (NCI-H460): 2.98 µM
- CC50 (NCI-H460; [5]): 6.31 µM
- GI50 (U-251): 1.8 µM
- TGI (U-251): 3.19 µM
- CC50 (U-251; [5]): 5.65 µM
- GI50 (OVCAR-3): 4.27 µM
- TGI (OVCAR-3): 16.2 µM
- CC50 (OVCAR-3; [5]): 80.2 µM
- GI50 (ACHN): 2.12 µM
- TGI (ACHN): 4.9 µM
- CC50 (ACHN; [5]): 13.5 µM
- GI50 (SK-MEL-28): 1.49 µM
- TGI (SK-MEL-28): 2.81 µM
- CC50 (SK-MEL-28; [5]): 5.3 µM
- GI50 (SK-OV-3): 2.9 µM
- TGI (SK-OV-3): 5.65 µM
- CC50 (SK-OV-3; [5]): 18.6 µM
- GI50 (PC-3): 2.97 µM
- TGI (PC-3): 10.7 µM
- CC50 (PC-3; [5]): 32.8 µM
- GI50 (M14): 1.44 µM
- TGI (M14): 2.75 µM
- CC50 (M14; [5]): 5.24 µM
- GI50 (RXF 393): 1.55 µM
- TGI (RXF 393): 3.01 µM
- CC50 (RXF 393; [5]): 5.85 µM
- IC50 (RH7777): > 20 µM
- GI50 (HOP-62): 1.77 µM
- TGI (HOP-62): 3.15 µM
- CC50 (HOP-62; [5]): 5.61 µM
- GI50 (UACC-257): 2.13 µM
- TGI (UACC-257): 4.23 µM
- CC50 (UACC-257; [5]): 8.4 µM
- GI50 (TK-10): 7.46 µM
- TGI (TK-10): 29.2 µM
- CC50 (TK-10; [5]): > 100 µM
- GI50 (MDA-MB-435): 2.01 µM
- TGI (MDA-MB-435): 4.12 µM
- CC50 (MDA-MB-435; [5]): 8.45 µM
- GI50 (SW-620): 1.18 µM
- TGI (SW-620): 2.4 µM
- CC50 (SW-620; [5]): 4.9 µM
- GI50 (EKVX): 2.12 µM
- TGI (EKVX): 4.72 µM
- CC50 (EKVX; [5]): 12.3 µM
- GI50 (COLO 205): 2.32 µM
- TGI (COLO 205): 4.98 µM
- CC50 (COLO 205; [5]): 12.7 µM
- IC50 [3]: 4.4 µM
- GI50 [4]: 1.82 µM
- TGI [4]: 4.08 µM
- CC50 [4, 5]: 9.14 µM
- GI50 (OVCAR-8): 2.24 µM
- TGI (OVCAR-8): 6.14 µM
- CC50 (OVCAR-8; [5]): > 100 µM
- GI50 (HCT-116): 1.31 µM
- TGI (HCT-116): 2.58 µM
- CC50 (HCT-116; [5]): 5.08 µM
- GI50 (NCI/ADR-RES): 2.02 µM
- TGI (NCI/ADR-RES): 3.85 µM
- CC50 (NCI/ADR-RES; [5]): 7.37 µM
